Structures are written as SMILES. A value given as a limit tells only on which side of the number the result lay.

The test system of one data set is Human alphaherpesvirus 2. Kind of data set: Inhibitory activity against Herpes simplex virus 2 in vero cells at 100 uM. It counts as functional. The conditions noted are these: Human alphaherpesvirus 2, Vero.
The target of data set [1] is T1, DNA polymerase alpha catalytic subunit (Homo sapiens, UniProt P09884).
T1 sequence (P09884 whole entry): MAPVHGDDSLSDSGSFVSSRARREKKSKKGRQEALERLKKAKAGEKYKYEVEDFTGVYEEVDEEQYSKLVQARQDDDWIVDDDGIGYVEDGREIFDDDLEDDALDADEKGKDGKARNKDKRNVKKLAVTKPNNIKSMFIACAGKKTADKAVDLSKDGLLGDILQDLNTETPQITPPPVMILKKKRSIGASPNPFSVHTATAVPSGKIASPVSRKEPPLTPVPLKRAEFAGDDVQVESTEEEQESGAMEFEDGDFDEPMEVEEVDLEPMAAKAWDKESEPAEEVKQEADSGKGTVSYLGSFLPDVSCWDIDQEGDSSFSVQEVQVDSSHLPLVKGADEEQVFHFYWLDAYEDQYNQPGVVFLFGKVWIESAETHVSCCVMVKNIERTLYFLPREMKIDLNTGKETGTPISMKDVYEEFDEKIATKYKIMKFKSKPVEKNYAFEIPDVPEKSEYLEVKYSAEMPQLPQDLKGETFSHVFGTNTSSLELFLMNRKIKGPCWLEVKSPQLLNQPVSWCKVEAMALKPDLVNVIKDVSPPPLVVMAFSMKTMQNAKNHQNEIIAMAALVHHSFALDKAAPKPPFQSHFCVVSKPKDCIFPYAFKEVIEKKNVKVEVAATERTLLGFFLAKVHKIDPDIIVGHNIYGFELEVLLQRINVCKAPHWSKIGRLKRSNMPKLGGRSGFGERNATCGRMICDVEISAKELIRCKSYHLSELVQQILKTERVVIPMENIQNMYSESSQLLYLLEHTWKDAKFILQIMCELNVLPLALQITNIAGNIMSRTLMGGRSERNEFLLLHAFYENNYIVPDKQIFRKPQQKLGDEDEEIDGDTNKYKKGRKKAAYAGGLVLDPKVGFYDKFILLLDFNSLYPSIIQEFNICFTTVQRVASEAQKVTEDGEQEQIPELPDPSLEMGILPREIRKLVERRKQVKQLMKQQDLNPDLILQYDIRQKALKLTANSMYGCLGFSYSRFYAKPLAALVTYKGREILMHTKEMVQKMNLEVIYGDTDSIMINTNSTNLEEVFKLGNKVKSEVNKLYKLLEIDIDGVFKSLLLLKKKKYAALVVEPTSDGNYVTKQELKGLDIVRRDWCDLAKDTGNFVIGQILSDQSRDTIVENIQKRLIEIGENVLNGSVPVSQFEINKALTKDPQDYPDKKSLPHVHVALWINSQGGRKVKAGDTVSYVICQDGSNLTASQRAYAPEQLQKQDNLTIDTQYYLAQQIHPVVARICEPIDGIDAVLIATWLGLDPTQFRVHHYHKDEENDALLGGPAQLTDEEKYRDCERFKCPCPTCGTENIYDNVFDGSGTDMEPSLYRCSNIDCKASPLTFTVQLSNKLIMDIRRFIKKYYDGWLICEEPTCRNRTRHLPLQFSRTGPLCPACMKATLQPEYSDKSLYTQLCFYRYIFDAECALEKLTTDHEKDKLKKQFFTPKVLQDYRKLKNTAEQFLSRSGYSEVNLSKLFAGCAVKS
The data set is described as follows: Percent inhibition of DNA polymerase alpha at 100 uM.

In data set [2] the test system is Vero. Kind of data set: Inhibitory concentration against HSV-1 in vero cells. The conditions noted are these: Chlorocebus sabaeus. It is filed as functional, cell-based.
The subject of data set [3] is MRC5. Kind of data set: Inhibitory concentration against human cytomegalovirus (HCMV1) in MRC5 cells. It is filed as functional, cell-based.
In data set [4] the test system is Vero. The data set is described as follows: Inhibitory concentration against HSV-2 in vero cells. It is filed as functional, cell-based. As to conditions: Chlorocebus sabaeus. The method, boiled down: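 HSV-2 plaque reduction assay in Vero cells; the value is reported as IC50 in µM.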
The test system of data set [5] is MRC5. Kind of data set: Inhibitory concentration against VZV in MRC5 cells. As to conditions: Homo sapiens. It counts as functional, cell-based.
Data set [6] deals with Vero. Kind of data set: Cytotoxicity against vero cells. It is filed as cell-based. The conditions noted are these: Chlorocebus sabaeus.
Data set [7] concerns the target T1, DNA polymerase alpha catalytic subunit. Kind of data set: Effective concentration against DNA polymerase alpha. It is filed as single protein. A digest of the protocol: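 DNA polymerase α enzyme assay using activated calf thymus DNA as template, with no NaCl or KCl added.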
The nature of data set [8]: Toxicity observed in vero cells. It counts as cell-based. The conditions noted are these: Chlorocebus sabaeus.
For the next data set, the system named is Nucleic Acid. Kind of data set: Effective concentration against DNA polymerase of Herpes simplex virus 2 (HSV-2). It counts as nucleic-acid assay, Human alphaherpesvirus 2.

On to `C[C@@]1(CO)[C@H](O)CC[C@]2(C)C3=C[C@H](O)[C@H](CO)C[C@@H]3CC[C@@H]12`, for which, in the data set with Human alphaherpesvirus 2, the inhibition (as a rule, the relative decrease from the control value, in per cent) at 100 µM turned out to be 0%.
Consider `COc1ccc2c(c1)[C@@]1(C)CCC[C@@](C)(C(=O)O)[C@@H]1CC2`, for which, in [1], the inhibition turned out to be 4%. The inhibition at 100 µM in the data set on Human alphaherpesvirus 2 was found to be 31%.
Compound `C[C@@]1(CO)CCC[C@]2(C)c3cc(O)c(CO)cc3CC[C@@H]12` gave an inhibition at 100 µM in the data set with Human alphaherpesvirus 2 of 0%.
The same measure, in the same setting: in the case of `COc1cc2c(cc1CO)CC[C@H]1[C@](C)(C(=O)O)CCC[C@]21C` it was 13%.
As for `C[C@@]1(CO)[C@@H](O)CC[C@@]2(C)c3cc(O)c(CO)cc3CC[C@@H]12`, the IC50 – broadly, the point on the concentration scale where inhibition reaches its midpoint – in the data set on Vero [2] is over 200 µM; with MRC5 [3], over 100 µM; with Vero [4], over 100 µM; in the data set with MRC5 [5], over 100 µM; in the data set with Vero [6], over 500 µM.
In the case of `C[C@@]1(CO)[C@H](O)CC[C@@]2(C)c3cc(O)c(CO)cc3CC[C@@H]12`, the IC50 in the data set with Vero [2] was 222 µM; in the data set on MRC5 [3] it was over 100 µM; with Vero [4] it was over 100 µM; with MRC5 [5] it was over 100 µM; with Vero [6], over 500 µM.
For the compound `COc1ccc2c(c1)[C@@]1(C)CC[C@@H](O)[C@@](C)(CO)[C@@H]1CC2`, the inhibition at 100 µM in the data set with Human alphaherpesvirus 2 amounted to 36%.
Regarding `C[C@@]1(CO)[C@H](O)CC[C@]2(C)c3cc(O)c(CO)cc3CC[C@@H]12`, the IC50 with Vero [2] was 133 µM; in the data set with MRC5 [3], 76 µM; in the data set with Vero [4], over 100 µM; in the data set with MRC5 [5] it was over 100 µM; in the data set with Vero [6] it was over 500 µM. Moreover, the EC50 – broadly, the concentration at which the effect is half-maximal – in data set [7] is 4 µM. In the data set on Human alphaherpesvirus 2, this compound yielded an inhibition at 100 µM of 90%.
Regarding `C[C@@]1(CO)[C@H](O)CC[C@]2(C)c3cc(O)ccc3CC[C@@H]12`, in [7], the EC50 worked out at 8 µM. Further, in the data set with Human alphaherpesvirus 2, the inhibition at 100 µM was 25%.
`COc1cc2c(cc1CO)CC[C@H]1[C@](C)(CO)CCC[C@]21C`: the inhibition in data set [1] was determined as 3%; in [8] it was 100%.
In the case of `COc1cc2c(cc1CO)CC[C@H]1[C@](C)(CO)[C@H](O)CC[C@]21C`, the IC50 in the data set on Vero [2] was over 100 µM; in the data set on MRC5 [3], over 100 µM; in the data set with Vero [4] it was over 100 µM; in the data set with MRC5 [5] it was over 100 µM; in the data set with Vero [6], over 500 µM.
In turn, `C[C@@]1(C(=O)O)CCC[C@]2(C)c3cc(O)c(CO)cc3CC[C@@H]12` returned an inhibition at 100 µM in the data set on Human alphaherpesvirus 2 of 15%.
In data set [8], `COC(=O)[C@]1(C)CCC[C@]2(C)c3cc(OC)c(C=O)cc3CC[C@@H]12` displayed an inhibition of 100%.
In the data set with Human alphaherpesvirus 2, `COC(=O)[C@]1(C)CCC[C@]2(C)c3cc(OC)c(CO)cc3CC[C@@H]12` showed an inhibition at 100 µM of 100%.
`C[C@@]1(CO)[C@@H](O)CC[C@]2(C)c3cc(O)c(CO)cc3CC[C@@H]12`: the IC50 in the data set on Vero [2] is 198 µM; with MRC5 [3], over 100 µM; in the data set with Vero [4], over 100 µM; in the data set with MRC5 [5] it was over 100 µM; in the data set on Vero [6] it was over 500 µM. Also, it took 7 µM to reach a half-maximal effect in data set [7] (EC50). Further, in the data set on Human alphaherpesvirus 2, 100 µM produced 19% inhibition.
Compound `COc1ccc2c(c1)[C@@]1(C)CCC[C@@](C)(N)[C@@H]1CC2` yielded an EC50 in data set [7] of 1 µM. In addition, in the data set on Human alphaherpesvirus 2, 100 µM produced 100% inhibition.
In the data set on Human alphaherpesvirus 2, `COc1ccc2c(c1)[C@@]1(C)CC[C@H](O)[C@@](C)(CO)[C@@H]1CC2` showed an inhibition at 100 µM of 10%.
Turning to `C[C@@]1(CO)[C@@H](O)CC[C@]2(C)c3cc(O)ccc3CC[C@@H]12`, in the data set with Human alphaherpesvirus 2, the inhibition at 100 µM worked out at 34%.
Take `C[C@@]1(C(=O)O)CCC[C@]2(C)c3cc(O)c(C=O)cc3CC[C@@H]12`: the half-maximal effective concentration (EC50) in [7] turned out to be 5 µM. The compound further showed an inhibition at 100 µM with Human alphaherpesvirus 2 of 0%.
As for `COc1cc2c(cc1CO)CC[C@H]1[C@](C)(CO)[C@@H](O)CC[C@]21C`, the IC50 in the data set with Vero [2] was over 100 µM; in the data set on MRC5 [3], over 100 µM; in the data set with Vero [4] it was over 100 µM; in the data set on MRC5 [5] it was over 100 µM; with Vero [6], over 500 µM.
`C[C@@]1(CO)[C@H](O)CC[C@@]2(C)[C@H]1CC[C@H]1C[C@@H]3C[C@@]12CC[C@]3(O)CO` [APHIDICOLIN]: in the data set on Nucleic Acid, the EC50 came out at 5 µM.

The values are drawn from ChEMBL document CHEMBL1126891 (J Med Chem, 1993).
